Data reported in ChEMBL document CHEMBL3862036, “Biphenyl Pyridazinone Derivatives as Inhaled PDE4 Inhibitors: Structural Biology and Structure-Activity Relationships” (J Med Chem, 2016).

How the values were obtained:
Adenosine receptor A2a = Adenosine receptor A2a (Homo sapiens, UniProt P29274); assay: Antagonist activity at adenosine A2a receptor (unknown origin)
Rattus norvegicus [1] = assay: Anti-inflammatory activity in Sprague-Dawley rat assessed as inhibition of LPS-induced neutrophilia at 1000 ug/kg, it administered as dry powder with lactose carrier through Penn-Century insufflator dosed 1 hrs before LPS challenge and measured 5 hrs post dose; type: functional
Summary of the method: (§1)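 Compounds were micronized, comixed with lactose, and 5 mg of the mixture was insufflated intratracheally into isoflurane-anesthetized fasted male Sprague-Dawley rats (230–280 g). LPS aerosol (30 mL of a 1:100 PBS dilution of 100 mg/10 mL stock) was nebulized for 40 min at 1 or 18 h post-dose. BAL was taken 4 h later and neutrophils counted by flow cytometry. Controls: lactose alone, lactose+LPS, fluticasone (10% in lactose).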

Rattus norvegicus [2] = assay: Anti-inflammatory activity in Sprague-Dawley rat assessed as inhibition of LPS-induced neutrophilia at 10 to 1000 ug/kg, it administered as suspension with Penn-Century micro-sprayer aerosolizer dosed 1 hrs before LPS challenge and measured 5 hrs post dose; type: functional; settings: inhaled or nasal
Summary of the method: (§2)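 Suspensions in PBS/0.2% Tween 80 were homogenized, with lower doses made by 1:10 dilutions. 0.2 mL was given intratracheally by MicroSprayer to isoflurane-anesthetized fasted male Sprague-Dawley rats (230–280 g). At 1 or 18 h, rats received nebulized LPS (30 mL of a 1:100 PBS dilution of 100 mg/10 mL stock) over 40 min. Four hours later, BAL neutrophils were counted by flow cytometry.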

Rattus norvegicus [3] = assay: Toxicity in Sprague-Dawley rat model of LPS-induced neutrophilia assessed as induction of irritation in lungs at 1000 ug/kg, it administered as dry powder with lactose carrier through Penn-Century insufflator dosed 18 hrs before LPS challenge and measured 22 hrs post dose; type: organism-based; settings: in vivo, inhaled_or_intranasal, 1 mg/kg
[4] = Pro-inflammatory activity in Sprague-Dawley rat assessed as induction of neutrophilia at 1000 ug/kg, it administered as dry powder with lactose carrier through Penn-Century insufflator; settings: in vivo, inhaled_or_intranasal, 1 mg/kg
[5] = Inhibition of PDE4 in PBMC (unknown origin) assessed as reduction in LPS-induced TNFalpha production incubated for 24 hrs by ELISA; settings: Homo sapiens
Rattus norvegicus [6] = assay: Anti-inflammatory activity in Sprague-Dawley rat assessed as inhibition of LPS-induced neutrophilia at 1000 ug/kg, it administered as suspension with Penn-Century micro-sprayer aerosolizer dosed 18 hrs before LPS challenge and measured 22 hrs post dose; type: functional; settings: inhaled or nasal; summary of the method: as §2
Rattus norvegicus [7] = assay: Anti-inflammatory activity in Sprague-Dawley rat assessed as inhibition of LPS-induced neutrophilia at 100 ug/kg, it administered as suspension with Penn-Century micro-sprayer aerosolizer dosed 1 hrs before LPS challenge and measured 5 hrs post dose; type: functional; settings: inhaled or nasal; summary of the method: as §2
Adenosine receptor A1 = target: T1, Adenosine receptor A1 (Homo sapiens, UniProt P30542); assay: Antagonist activity at adenosine A1 receptor (unknown origin)
T1 sequence (P30542 whole entry): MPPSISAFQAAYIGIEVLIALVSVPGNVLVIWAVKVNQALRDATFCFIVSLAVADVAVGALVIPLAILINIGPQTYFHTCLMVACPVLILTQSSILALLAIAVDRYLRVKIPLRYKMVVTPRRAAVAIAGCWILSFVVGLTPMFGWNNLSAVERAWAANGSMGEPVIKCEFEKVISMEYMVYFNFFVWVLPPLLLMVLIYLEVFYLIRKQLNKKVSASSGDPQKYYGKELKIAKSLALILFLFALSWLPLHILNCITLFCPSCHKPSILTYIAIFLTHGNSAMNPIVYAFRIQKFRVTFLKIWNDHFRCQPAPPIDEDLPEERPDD

Rattus norvegicus [8] = assay: Anti-inflammatory activity in Sprague-Dawley rat assessed as inhibition of LPS-induced neutrophilia at 10 ug/kg, it administered as dry powder with lactose carrier through Penn-Century insufflator dosed 1 hrs before LPS challenge and measured 5 hrs post dose; type: functional; summary of the method: as §1
Adenosine receptor A2b = target: T2, Adenosine receptor A2b (Homo sapiens, UniProt P29275); assay: Antagonist activity at adenosine A2b receptor (unknown origin)
T2 sequence (P29275 whole entry): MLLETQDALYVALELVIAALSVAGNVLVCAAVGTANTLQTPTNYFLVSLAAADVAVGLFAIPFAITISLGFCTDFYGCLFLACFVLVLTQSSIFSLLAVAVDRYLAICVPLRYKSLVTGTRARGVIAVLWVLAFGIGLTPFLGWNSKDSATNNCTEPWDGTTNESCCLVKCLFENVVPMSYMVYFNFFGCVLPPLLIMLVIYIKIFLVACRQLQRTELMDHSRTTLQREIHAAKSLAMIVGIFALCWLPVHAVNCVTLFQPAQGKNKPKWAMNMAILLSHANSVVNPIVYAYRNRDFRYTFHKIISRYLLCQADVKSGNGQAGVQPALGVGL

[9] = Inhibition of PDE4 in human whole blood assessed as reduction in LPS-induced TNFalpha production incubated for 24 hrs by ELISA; type: tissue-based
Summary of the method: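 Human whole blood was preincubated with LPS (final 1 μg/mL) for 10 min at 37 °C with rocking. 200 μL was added to wells holding increasing inhibitor concentrations in 100% DMSO. Plates were incubated 24 h at 37 °C under agitation, then placed on ice, diluted with PBS and centrifuged at 800g, 4 °C, for 15 min before TNF-α measurement.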

Rattus norvegicus [10] = assay: Anti-inflammatory activity in Sprague-Dawley rat assessed as inhibition of LPS-induced neutrophilia at 100 ug/kg, it administered as suspension with Penn-Century micro-sprayer aerosolizer dosed 18 hrs before LPS challenge and measured 22 hrs post dose; type: functional; settings: inhaled or nasal; summary of the method: as §2
Rattus norvegicus [11] = assay: Anti-inflammatory activity in Sprague-Dawley rat assessed as inhibition of LPS-induced neutrophilia at 30 ug/kg, it administered as suspension with Penn-Century micro-sprayer aerosolizer dosed 18 hrs before LPS challenge and measured 22 hrs post dose; type: functional; settings: inhaled or nasal; summary of the method: as §2
Rattus norvegicus [12] = assay: Anti-inflammatory activity in Sprague-Dawley rat assessed as inhibition of LPS-induced neutrophilia at 300 ug/kg, it administered as suspension with Penn-Century micro-sprayer aerosolizer dosed 18 hrs before LPS challenge and measured 22 hrs post dose; type: functional; settings: inhaled or nasal; summary of the method: as §2
[13] = Selectivity index, ratio of IC50 for adenosine A1/A2a/A2b receptor (unknown origin) to IC50 for inhibition of PDE4 in PBMC (unknown origin) assessed as reduction in LPS-induced TNFalpha production; parameters: species or system Homo sapiens
[14] = target: 3',5'-cyclic-AMP phosphodiesterase 4B (Homo sapiens, UniProt Q07343); assay: Inhibition of human recombinant PDE4B1 assessed as reduction in [3H]cAMP hydrolysis to [3H]AMP incubated for 60 mins by PDE-SPA assay
3',5'-cyclic-AMP phosphodiesterase 4B, sequence (Q07343 whole entry): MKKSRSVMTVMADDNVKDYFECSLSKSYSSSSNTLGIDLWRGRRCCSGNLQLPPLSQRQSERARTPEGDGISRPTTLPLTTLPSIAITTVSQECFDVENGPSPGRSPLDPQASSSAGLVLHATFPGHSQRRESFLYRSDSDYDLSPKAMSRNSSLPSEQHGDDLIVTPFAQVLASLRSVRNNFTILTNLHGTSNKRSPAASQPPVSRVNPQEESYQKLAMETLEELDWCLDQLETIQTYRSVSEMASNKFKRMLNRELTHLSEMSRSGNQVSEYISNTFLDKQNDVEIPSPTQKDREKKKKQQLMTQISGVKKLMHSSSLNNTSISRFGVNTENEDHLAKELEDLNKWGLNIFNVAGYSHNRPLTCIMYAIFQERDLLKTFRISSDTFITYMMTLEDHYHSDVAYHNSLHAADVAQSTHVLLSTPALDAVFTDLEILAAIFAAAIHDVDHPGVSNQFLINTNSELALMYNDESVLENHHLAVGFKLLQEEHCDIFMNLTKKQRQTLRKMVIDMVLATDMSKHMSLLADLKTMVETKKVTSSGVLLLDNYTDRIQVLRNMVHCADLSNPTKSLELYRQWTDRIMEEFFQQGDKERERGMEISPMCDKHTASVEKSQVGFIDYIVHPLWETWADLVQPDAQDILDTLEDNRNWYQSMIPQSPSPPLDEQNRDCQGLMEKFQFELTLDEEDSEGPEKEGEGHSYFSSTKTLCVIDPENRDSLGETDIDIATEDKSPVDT

Adenosine receptor A2a, sequence (P29274 whole entry): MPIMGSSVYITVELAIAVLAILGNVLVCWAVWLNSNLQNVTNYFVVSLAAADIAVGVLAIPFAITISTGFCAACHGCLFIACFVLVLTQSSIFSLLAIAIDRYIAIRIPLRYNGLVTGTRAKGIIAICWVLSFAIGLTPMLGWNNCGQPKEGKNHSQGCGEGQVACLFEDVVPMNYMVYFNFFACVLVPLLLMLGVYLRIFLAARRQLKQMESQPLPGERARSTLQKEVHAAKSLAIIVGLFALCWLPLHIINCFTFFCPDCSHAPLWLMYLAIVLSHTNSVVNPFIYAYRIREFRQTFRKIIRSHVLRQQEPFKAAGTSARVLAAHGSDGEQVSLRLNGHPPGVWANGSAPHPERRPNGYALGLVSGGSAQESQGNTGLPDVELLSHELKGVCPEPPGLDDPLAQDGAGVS

SMILES | IC50 (Adenosine receptor A2a) [nM] | inhibition in vivo at 1 mg/kg (Rattus norvegicus [1]) [%] | ED50 (Rattus norvegicus [2]) [mg/kg] | Activity (Rattus norvegicus [3]) | fold change (FC) [4] | IC50 [5] [nM] | inhibition in vivo at 1 mg/kg (Rattus norvegicus [6]) [%] | inhibition in vivo at 0.1 mg/kg (Rattus norvegicus [7]) [%] | IC50 (Adenosine receptor A1) [nM] | inhibition in vivo at 0.01 mg/kg (Rattus norvegicus [8]) [%] | IC50 (Adenosine receptor A2b) [nM] | IC50 [9] [nM] | inhibition in vivo at 0.1 mg/kg (Rattus norvegicus [10]) [%] | inhibition in vivo at 0.03 mg/kg (Rattus norvegicus [11]) [%] | inhibition in vivo at 0.3 mg/kg (Rattus norvegicus [12]) [%] | Ratio IC50 [13] | IC50 [14] [nM]
CCn1nc(-c2cccc(-c3cccc(C(=O)NCCN(C)C)c3)c2)cc(NC(=O)Nc2c(Cl)cncc2Cl)c1=O | 28 | 8 | 0.0035 | Toxic | 3.2 | 0.3 | 38 | 70 | 2 | 38 | 77 | 425 |  |  |  |  | 
CCn1nc(-c2cccc(-c3cc(C(=O)NC4CC4)cc(C(=O)NC4CCN(Cc5ccccc5)CC4)c3)c2)cc(NC(=O)Nc2c(Cl)cncc2Cl)c1=O | > 1000 |  | 0.029 |  |  | 0.29 |  |  | > 1000 |  | > 1000 |  | 45 | 49 | 60 | >1000 | 0.22
